Experimental data reported in paper PMC4749511 (Bioorganic & medicinal chemistry, 2015).
“Also recorded” adds a separate entry of the source.

Key:
rat FTase = rat FTase (Rattus norvegicus, UniProt Q02293+Q04631); assay: Fluorescence-based FTase assay; assay type: biochemical; conditions: tested at 10, 25 and 50 μM
Method in brief: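 Rat FTase added in enzyme solution (62.5 nM FTase, Tris pH 7.5, ZnCl2, MgCl2, KCl, DTT, BSA) to start reaction. Wells held dansyl-GCVLS, FPP, DTT, Tris pH 7.5, MgCl2, ZnCl2, octyl-β-D-glucopyranoside and test compound in DMSO (12.5 μL DMSO per 250 μL). Fluorescence read at 340 nm excitation, 535 nm emission, every 40 s for 1 h. Rate from first 10 min converted to nM/s via νi = RP/ΔF.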

human Rce1 (HsRce1) [1] = target: T1, human Rce1 (HsRce1) (Homo sapiens, UniProt Q9Y256); assay: In vitro fluorescence-based CaaX proteolysis assay; assay type: biochemical; conditions: single-point, 10 μM
T1 sequence (Q9Y256 1-329): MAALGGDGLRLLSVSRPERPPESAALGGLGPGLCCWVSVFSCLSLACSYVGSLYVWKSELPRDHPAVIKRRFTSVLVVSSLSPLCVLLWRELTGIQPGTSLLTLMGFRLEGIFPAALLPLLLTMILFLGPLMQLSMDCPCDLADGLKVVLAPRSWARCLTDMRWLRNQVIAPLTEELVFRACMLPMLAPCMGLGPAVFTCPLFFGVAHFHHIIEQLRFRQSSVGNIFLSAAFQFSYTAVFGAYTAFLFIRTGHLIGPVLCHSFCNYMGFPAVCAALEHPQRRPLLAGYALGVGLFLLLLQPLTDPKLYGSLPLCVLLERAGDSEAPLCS
Method in brief: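 Membranes from yeast expressing HsRce1, in 200 mM Tris pH 7.5, 200 mM NaCl, 1 mg/mL BSA. Preincubated with test compound (from 50× DMSO stock) for 15 min at 30 °C in duplicate wells. Started with quenched ABZ-KSKTKC(farnesyl)QLIM at 20 μM final; membranes 0.25 mg/mL final. Fluorescence 320/420 nm read every 30-60 s for 60 min at 30 °C. Initial velocities expressed as % of DMSO control, normalised by trypsin (10 μg/mL) full digestion.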

EGFP-K-Ras (K-Ras4b) = assay: EGFP-K-Ras plasma membrane localization by confocal microscopy; assay type: cell-based, human; conditions: HCT-116 cells, 20 hours
Method in brief: (§1)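 HCT-116 cells (DMEM, 10% FBS, 1% NEAA, 37 °C, 5% CO2) seeded at 4 × 10^4 per glass-bottom well and transfected 24 h later with the EGFP-Ras plasmid (0.5 μg DNA per 1 μL TrueFect). Treated with FTI or DMSO vehicle for 20 h, then live confocal imaging (488 nm excitation, 500-600 nm emission), at least 40 cells per condition. Normalised (0-1) line-scan intensity across each cell; PM width 1 μm.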

EGFP-N-Ras = EGFP-N-Ras plasma membrane localization by confocal microscopy; assay type: cell-based, human; conditions: HCT-116 cells, FTI 2 μM, 20 hours
Method in brief: as §1

EGFP-H-Ras = EGFP-H-Ras plasma membrane localization by confocal microscopy; assay type: cell-based, human; conditions: HCT-116 cells, FTI 2 μM, 20 hours
Method in brief: as §1

human Rce1 (HsRce1) [2] = target: T1, human Rce1 (HsRce1); conditions: read-out: HsRce1 IC50; in vitro proteolysis assay; cited from earlier work
GFP-Ras2p reporter = conditions: yeast cells; cited from earlier work

Compound	HsRce1 inhibition (in words) (human Rce1 (HsRce1) [1])	further results
O=C(O)c1ccc(NC(c2ccc(Br)cc2)c2ccc3cccnc3c2O)cc1 (stereo not drawn) [Compound 5, 4-(((4-Bromophenyl)(8-hydroxyquinolin-7-yl)methyl)amino)benzoic acid]	–	FTase activity inhibition (in words) (rat FTase): not inhibited
O=C(O)c1ccc(NC(c2ccccc2)c2ccccc2)cc1 [Compound 51, 4-(Benzhydrylamino)benzoic acid]	inactive; also recorded: Neither the ethyl ester 48 nor the acid derivative 51 showed any effect upon inhibition of the enzyme	–
Oc1c(C(Nc2ccccc2)c2ccccc2)cc(Br)c2ccccc12 (stereo not drawn) [Compound 33, 4-Bromo-2-(phenyl(phenylamino)methyl)naphthalen-1-ol]	retained inhibitory activity	–
Oc1c(C(Nc2ccccc2)c2ccccc2)ccc2cccnc12 (stereo not drawn) [Compound 2, 7-(Phenyl(phenylamino)methyl)quinolin-8-ol]	–	FTase activity inhibition (in words) (rat FTase): not inhibited; K-Ras PM association (percent of total fluorescence at the PM) (EGFP-K-Ras (K-Ras4b); Rce1 inhibitor 25 μM): more effective at mislocalizing K-Ras than the FTI
CCCCCCCCOc1ccc(C(Nc2ccccc2)c2ccc3cccnc3c2O)cc1 (stereo not drawn) [Compound 26, 7-((4-(Octyloxy)phenyl)(phenylamino)methyl)quinolin-8-ol]	did not inhibit HsRce1 activity significantly	–
Oc1ccc2ccc(O)c(C(Nc3ccccc3)c3ccccc3)c2c1 (stereo not drawn) [Compound 35, 1-(Phenyl(phenylamino)methyl)naphthalene-2,7-diol]	weaker inhibitors	–
O=C(O)c1ccc(NC(c2ccccc2)c2ccc(Br)cc2)cc1 (stereo not drawn) [Compound 52, 4-(((4-Bromophenyl)(phenyl)methyl)amino) benzoic acid]	relatively inactive	–
O=C(O)c1ccc(NC(c2ccc3cccnc3c2O)c2c(F)cc(Br)cc2F)cc1 (stereo not drawn) [Compound 25, 4-(((4-Bromo-2,6-difluorophenyl)(8-hydroxyquinolin-7-yl)methyl)amino)benzoic acid]	no significant reduction in Rce1 activity	–
c1ccc(NC(c2ccccc2)c2ccc3cccnc3c2)cc1 (stereo not drawn) [Compound 43, N-(Phenyl(quinolin-7-yl)methyl)aniline]	little inhibitory activity	–
O=C(O)c1ccc(NC(c2ccccn2)c2ccc3cccnc3c2O)cc1 (stereo not drawn) [Compound 15, 4-(((8-Hydroxyquinolin-7-yl)(pyridin-2-yl)methyl)amino)benzoic acid]	no significant reduction in Rce1 activity	–
c1ccc(NC(c2ccccc2)c2ccc3ccccc3c2)cc1 (stereo not drawn) [Compound 44, N-(naphthalen-2-yl(phenyl)methyl)aniline]	little inhibitory activity	–
O=C(O)c1ccc(NC(c2cccnc2)c2ccc3cccnc3c2O)cc1 (stereo not drawn) [Compound 16, 4-(((8-Hydroxyquinolin-7-yl)(pyridin-3-yl)methyl)amino)benzoic acid]	no significant reduction in Rce1 activity	–
CC[C@H](C)[C@@H](CO[C@@H](Cc1ccccc1)C(=O)N[C@@H](CCS(C)(=O)=O)C(=O)OC(C)C)NC[C@@H](N)CS [L744,832]	–	N-Ras PM association (percent of total fluorescence at the PM) (EGFP-N-Ras): < 10%; H-Ras PM association (percent of total fluorescence at the PM) (EGFP-H-Ras): < 10%; K-Ras PM association (percent of total fluorescence at the PM) (EGFP-K-Ras (K-Ras4b); FTI 2 μM): ~35%
O=C(O)c1ccc(NC(c2ccc3cccnc3c2O)C2CCCCC2)cc1 (stereo not drawn) [Compound 17, 4-((Cyclohexyl(8-hydroxyquinolin-7-yl)methyl)amino)benzoic acid]	–	K-Ras PM association (percent of total fluorescence at the PM) (EGFP-K-Ras (K-Ras4b); Rce1 inhibitor 25 μM): more effective at mislocalizing K-Ras than the FTI
O=C(O)c1cccc(NC(c2ccccc2)c2ccc3ccccc3c2O)c1 (stereo not drawn) [Compound 30, 3-(((1-Hydroxynaphthalen-2-yl)(phenyl)methyl)amino)benzoic acid]	–	FTase activity inhibition (in words) (rat FTase): not inhibited
Oc1c(CNc2ccccc2)ccc2cccnc12 [Compound 20, 7-((Phenylamino)methyl)quinolin-8-ol]	no significant effect on Rce1 proteolysis activity	–
O=C(O)c1ccc(NC(c2ccc(F)cc2)c2ccc3cccnc3c2O)cc1 (stereo not drawn) [Compound 6, 4-(((4-Fluorophenyl)(8-hydroxyquinolin-7-yl)methyl)amino)benzoic acid]	–	K-Ras PM association (percent of total fluorescence at the PM) (EGFP-K-Ras (K-Ras4b); Rce1 inhibitor 25 μM): more effective at mislocalizing K-Ras than the FTI
Methyl 4-(((8-methoxyquinolin-7-yl)(phenyl)methyl)amino)benzoate [Compound 32]	little inhibitory activity	–
Oc1ccc2ccccc2c1C(Nc1ccccc1)c1ccccc1 (stereo not drawn) [Compound 34, 1-(Phenyl(phenylamino)methyl)naphthalen-2-ol]	weaker inhibitors	–
N#Cc1ccc(C(Nc2ccc(C(=O)O)cc2)c2ccc3cccnc3c2O)cc1 (stereo not drawn) [Compound 3, 4-(((4-Cyanophenyl)(8-hydroxyquinolin-7-yl)methyl)amino)benzoic acid]	did not inhibit HsRce1 activity significantly	–
Oc1c(C(Nc2ccccc2)c2c(F)cc(Br)cc2F)ccc2cccnc12 (stereo not drawn) [Compound 24, 7-((4-Bromo-2,6-difluorophenyl)(phenylamino)methyl)quinolin-8-ol]	no significant reduction in Rce1 activity	–
O=C(O)c1ccc(NC(c2ccc(Br)cc2)c2ccc(Br)cc2)cc1 [Compound 53, 4-((bis(4-Bromophenyl)methyl)amino)benzoic acid]	relatively inactive	–
C[C@@H](N[C@H](c1ccccc1)c1c(O)ccc2ccccc12)c1ccccc1 [Compound 47]	weaker inhibitors	–
CCOC(=O)c1ccc(NC(c2ccc(Br)cc2)c2ccc(Br)cc2)cc1 [Compound 50, Ethyl 4-((bis(4-bromophenyl)methyl)amino)benzoate]	relatively inactive	–
O=[N+]([O-])c1ccc(C(Nc2ccccc2)c2ccc3cccnc3c2O)cc1 (stereo not drawn) [Compound 7, reference compound]	did not inhibit HsRce1 activity significantly	–
CCOC(=O)c1ccc(NC(c2ccccc2)c2ccc(Br)cc2)cc1 (stereo not drawn) [Compound 49, Ethyl 4-(((4-bromophenyl)(phenyl)methyl)amino)benzoate]	relatively inactive	–
O=C(O)c1ccc(NC(c2ccccc2)c2ccc3cccnc3c2O)cc1 (stereo not drawn) [Compound 1, 4-(((8-Hydroxyquinolin-7-yl)(phenyl)methyl)amino)benzoic acid]	–	IC50 (human Rce1 (HsRce1) [2]): 9 µM; GFP-Ras2p reporter mislocalization (in words) (GFP-Ras2p reporter): mislocalizes a GFP-Ras2p reporter; K-Ras PM association (percent of total fluorescence at the PM) (EGFP-K-Ras (K-Ras4b); Rce1 inhibitor 25 μM): more effective at mislocalizing K-Ras than the FTI
CCOC(=O)c1ccc(NC(c2ccccc2)c2ccccc2)cc1 [Compound 48, Ethyl 4-(benzhydrylamino)benzoate]	Neither the ethyl ester 48 nor the acid derivative 51 showed any effect upon inhibition of the enzyme	–
